According to ChEMBL document CHEMBL1641595, “Molecular modeling based approach, synthesis and in vitro assay to new indole inhibitors of hepatitis C NS3/4A serine protease” (Bioorg Med Chem, 2011):
Values after ≈ are worked out from the molar mass of the structure shown.

Legend:
[1] = Inhibition of HCV NS3/4A protease after 30 mins; parameters: species or system Hepacivirus hominis
In short: (§1)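 Recombinant HCV NS3/4A protease, freshly diluted to 0.5 µg/mL, was combined with test compound in DMSO. The reaction was started with FRET peptide substrate Ac-Asp-Glu-Asp(EDANS)-Glu-Glu-Abu-ψ-[COO]Ala-Ser-Lys(DABCYL)-NH2, diluted 100-fold from a DMSO stock. After 30 min at room temperature (28 °C), fluorescence was read at […]. % inhibition = 100×(Fvehicle−Fsample)/Fvehicle, with both values corrected by subtracting the substrate control.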

Hepacivirus hominis [2] = assay: Inhibition of HCV NS3/4A protease at 50 ug/ml after 30 mins; in short: as §1
Hepacivirus hominis [3] = assay: Inhibition of HCV NS3/4A protease at 10 ug/ml after 30 mins; in short: as §1
Hepacivirus hominis [4] = assay: Inhibition of HCV NS3/4A protease at 100 ug/ml after 30 mins; in short: as §1

SMILES	IC50 [1]	inhibition (Hepacivirus hominis [2])	inhibition (Hepacivirus hominis [3])	inhibition (Hepacivirus hominis [4])
CC(C)C[C@H](NC(=O)C1(Cc2ccsc2C(=O)O)Cc2ccccc2N1)C(=O)NC(CC(F)F)C(=O)C(=O)O (some centres not stated)	0.4 µg/mL (≈ 0.707 µM)			
O=C(COc1ccc(/C=C/C(=O)c2c[nH]c3ccccc23)cc1)Nc1ncncc1C(=O)O	29 µg/mL (≈ 65.5 µM)	57.2%	22.4%	73.7%
O=C(COc1ccc(/C=C/C(=O)c2c[nH]c3ccccc23)cc1)N[C@@H](Cc1ccc(O)cc1)C(=O)O	12 µg/mL (≈ 24.8 µM)	81.2%	49.5%	83.9%
O=C(COc1ccc(/C=C/C(=O)c2c[nH]c3ccccc23)cc1)N[C@@H](Cc1c[nH]cn1)C(=O)O	21 µg/mL (≈ 45.8 µM)	48.5%	36.4%	78.7%
O=C(COc1ccc(/C=C/C(=O)c2c[nH]c3ccccc23)cc1)Nc1ccc(C(=O)c2ccccc2C(=O)O)cc1	19 µg/mL (≈ 34.9 µM)	72%	40.1%	80.9%
O=C(O)COc1ccc(/C=C/C(=O)c2c[nH]c3ccccc23)cc1	> 100 µg/mL	22.9%		51.8%

More lines, now with the values ahead:

IC50 [1]	inhibition (Hepacivirus hominis [2])	inhibition (Hepacivirus hominis [3])	inhibition (Hepacivirus hominis [4])	SMILES
19 µg/mL (≈ 37.4 µM)	67.2%	44.5%	82.9%	O=C(COc1ccc(/C=C/C(=O)c2c[nH]c3ccccc23)cc1)N[C@@H](Cc1c[nH]c2ccccc12)C(=O)O
> 100 µg/mL	29.4%		58.4%	N#Cc1cncnc1NC(=O)COc1ccc(/C=C/C(=O)c2c[nH]c3ccccc23)cc1
6.4 µg/mL (≈ 14 µM)				CC(=O)OCCC/C(=C1/SC(=S)N(CC(=O)O)C1=O)c1ccc(Br)cc1
9 µg/mL (≈ 19.2 µM)	82.4%	53.7%	84.7%	O=C(COc1ccc(/C=C/C(=O)c2c[nH]c3ccccc23)cc1)N[C@@H](Cc1ccccc1)C(=O)O
